Measurements: ChEMBL document CHEMBL1131472, “A1 adenosine receptor antagonists as ligands for positron emission tomography (PET) and single-photon emission tomography (SPET)” (J Med Chem, 1998)
Where “and” joins values, the source holds several entries; their conditions need not be identical. Equal entries are not always repeated.

Target: T1, Adenosine receptor A1 (Bos taurus, UniProt P28190)
T1 sequence (P28190 whole entry): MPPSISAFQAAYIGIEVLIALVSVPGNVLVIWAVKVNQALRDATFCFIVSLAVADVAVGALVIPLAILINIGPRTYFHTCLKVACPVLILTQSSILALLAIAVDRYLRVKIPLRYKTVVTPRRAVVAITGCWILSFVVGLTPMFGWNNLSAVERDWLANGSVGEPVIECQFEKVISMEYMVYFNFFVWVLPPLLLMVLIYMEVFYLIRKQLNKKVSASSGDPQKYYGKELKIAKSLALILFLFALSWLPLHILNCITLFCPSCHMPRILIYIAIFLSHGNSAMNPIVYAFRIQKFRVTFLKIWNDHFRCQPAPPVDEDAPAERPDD
Experiment: Displacement of [3H]CPX from Adenosine A1 receptor of bovine brain cerebral cortex membranes
Assay type: tissue-based
Outline: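 Competition binding at room temperature in 50 mM Tris·HCl, 0.02% CHAPS, pH 7.4. Mixture held 0.2 nM [3H]CPX, 25 µg bovine cerebral cortex membranes and 0.2 U/mL adenosine deaminase. Membranes were added to start binding, and incubation was stopped after 2 h by glass-fibre filtration. Bound radioactivity was counted by liquid scintillation. Nonspecific binding was defined with 10 µM (R)-PIA. Ki came from nonlinear curve fitting as the geometric mean (95% confidence limits) of 3-5 experiments in duplicate.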

CCCn1c(=O)c2nc(C3CCCC3)[nH]c2n(CCCF)c1=O
Ki: 0.183 nM

CCCn1c(=O)c2[nH]c(C3CCCC3)nc2n(CC(C)F)c1=O (stereo unspecified)
Ki: 0.094 nM

CCCn1c(=O)n(C)c(=O)c2[nH]c(C3CCCC3)nc21
Ki: 0.526 nM

CCCn1c(=O)c2nc(C3CCCC3)[nH]c2n(CCOC)c1=O
Ki: 0.493 nM

CCCn1c(=O)n(CCCF)c(=O)c2nc(C3CCCC3)[nH]c21
Ki: 0.216 nM

CCCn1c(=O)n(COCC)c(=O)c2[nH]c(C3CCCC3)nc21
Ki: 0.286 nM

CCCn1c(=O)[nH]c2nc(C3CCCC3)n(C)c2c1=O
Ki: 149 nM

CCCn1c(=O)c2nc(C3CCCC3)[nH]c2n(C)c1=O
Ki: 0.31 nM

CCCn1c(=O)c2nc(C3CCCC3)[nH]c2n(C/C=C/I)c1=O
Ki: 0.237 nM

CCCn1c(=O)n(CC(C)F)c(=O)c2[nH]c(C3CCCC3)nc21 (stereo unspecified)
Ki: 1.23 nM

CCCn1c(=O)c2[nH]c(C3CCCC3)nc2n(CCC)c1=O [1,3-DIPROPYL-8-CYCLOPENTYLXANTHINE [DPCPX]]
Ki: 0.155 nM and 0.17 nM
